PRMT1 inh: PRMT1 (human) inhibition, primary screen. recombinant PRMT1, activity-based probe fluorescence polarization. 370,000 tested, 1.3% active. inhibition, % at 2.79 µM. Q99873. AID 652257;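 active = inhibition above about 21% made by adding two undisclosed values, limit read from the data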
TCR CD3 inh: blocks the human TCR-CD3 interaction. TAMRA-labeled TCR probe fluorescence, biochemical. inhibition, % at 9.4 µM. 360,000 tested, 0.37% active. AID 651800; in the data active = inhibition above about 19%;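 also: recombinant mutant TCR 2C K166C tagged with TAMRA read by polarization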
HTRA1 inh: inhibitors of human serine peptidase HTRA1; inhibition, % at 5.96 µM; 340,000 tested, 0.5% active; recombinant HTRA1, FP-rhodamine activity-based probe, fluorescence polarization; in the data active = inhibition above about 36%
Target sequence (Q92743 whole entry, looked up): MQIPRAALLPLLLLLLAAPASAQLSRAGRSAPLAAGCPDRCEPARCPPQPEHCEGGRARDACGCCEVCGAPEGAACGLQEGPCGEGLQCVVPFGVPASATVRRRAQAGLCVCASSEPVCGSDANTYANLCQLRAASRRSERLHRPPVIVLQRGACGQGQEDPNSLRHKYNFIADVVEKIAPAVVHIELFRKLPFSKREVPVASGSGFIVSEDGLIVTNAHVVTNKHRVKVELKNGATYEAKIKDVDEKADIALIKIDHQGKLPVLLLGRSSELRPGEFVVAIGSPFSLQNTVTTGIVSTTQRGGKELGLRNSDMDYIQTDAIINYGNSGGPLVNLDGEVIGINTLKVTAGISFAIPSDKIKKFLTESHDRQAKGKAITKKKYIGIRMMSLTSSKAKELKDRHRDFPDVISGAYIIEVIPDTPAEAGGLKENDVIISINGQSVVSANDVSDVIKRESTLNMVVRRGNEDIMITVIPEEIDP
SIAE inh: inhibitors of human sialic acid acetylesterase SIAE | inhibition, % at 9.66 µM | AID 1053197 | 370,000 tested, 0.69% active | Q9HAT2 | SIAE FP-Rh probe binding, fluorescence polarization;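 active = inhibition above a cutoff: mean of compounds within the control limits plus 3 SD of those, cut at about 17% in these data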
ABHD4 inh: inhibitors of mouse ABHD4. Q8VD66. purified mABHD4, FP-Rh probe fluorescence polarization. inhibition, % at 8.92 µM. 370,000 tested, 0.54% active. AID 720543;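 active = inhibition exceeding the mean over every tested compound plus 3 SD, cut at about 30% in these data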
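Doses – 8.92 µM, single dose · Material – wild-type mouse ABHD4 protein · Replication – single well per compound (singlicate) · Measure – percent inhibition of probe binding, normalized to plate controls · Schedule – 45 min compound pre-incubation plus 60 min probe step, 25 °C · Detection – fluorescence polarization with parallel and perpendicular emission, 525/598 nm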
SIAE confirm: human SIAE inhibition, confirmation. shares compounds with SIAE inh. SIAE FP-Rh activity-based probe, fluorescence polarization. inhibition, % at 9.66 µM. 2,300 tested, 13% active. AID 1117263;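 active = mean inhibition of the replicates above the hit cutoff set in the primary screen, cut at about 17% in these data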;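 also: inhibitors lower polarization as more probe stays unbound to SIAE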
A number is an active result; n = inactive; x = not tested or not shown. A selection: hits, their analogues and other compounds. The true share with any hit is near 2.6%.

SMILES	PRMT1 inh	TCR CD3 inh	HTRA1 inh	SIAE inh	ABHD4 inh	SIAE confirm
Cc1ccc(OCC(C)CN2CCC(C(O)(c3ccccc3)c3ccccc3)CC2)cc1 (stereo not given)	n	x	x	n	n	x
COc1ccc(S(=O)(=O)NCC(=O)N2CCN(c3ccccn3)CC2)c(OC)c1	n	x	x	n	n	x
CCOC(=O)C1=C(C)NC(C)=C(C(=O)OCC)C1c1cccc([N+](=O)[O-])c1	n	n	n	n	n	x
CCN(C(=O)COC(=O)/C=C/c1cnc2ccccc2n1)C1CCS(=O)(=O)C1 (stereo not given)	n	n	n	28.0	n	n
O=c1oc2ccccc2cc1-c1nc2c(s1)CCc1ccccc1-2	n	n	n	n	n	x
CC(C)NC(=O)c1ccc(N2CCOCC2)nc1	n	n	n	19	n	n
COCCn1c(C)cc(C2=NNC(=NC3CC3)SC2)c1C	n	n	n	25.0	n	n
CC1=CC(=O)c2ccccc2C1=O	n	n	n	n	n	x
CCc1ccc(N2C(=O)C[C@@](C#N)(C(=O)OC)[C@H]2c2ccccc2)cc1	n	x	x	n	n	x
O=C1c2ccccc2C(c2nnnn2-c2ccc3c(c2)OCCO3)N1Cc1ccc2c(c1)OCO2 (stereo not given)	n	n	x	n	n	x
Cc1ccccc1C(=O)n1ccc2ccc(-c3ccc4ccn(Cc5ccccc5)c4c3)cc21	n	x	x	n	n	x
CN(C)c1ccc(-c2cc(O)c3ncccc3c2)cc1	n	n	n	n	n	x
O=C(CS(=O)(=O)c1ccccc1)Nc1nnc(Cc2ccccc2)s1	n	n	n	n	n	x
CCn1c2ccccc2c2cc(NC(=O)c3ccc(C)c([N+](=O)[O-])c3)ccc21	n	n	n	21.4	n	n
C/C(=N\NC(=S)NC(C)C)c1cccc([N+](=O)[O-])c1	n	n	n	20	n	n
CN1c2ccccc2C2(C)CCCC3=Cc4cc([N+](=O)[O-])cc([N+](=O)[O-])c4OC312 (stereo not given)	n	n	n	52	n	n
CC(=O)Nc1ccc(S(=O)(=O)Nc2cccc3[nH]ncc23)cc1	n	n	n	n	n	x
Cc1ccc(CNC(=O)c2ccc(S(=O)(=O)N3CCCCC3)cc2)cc1	n	n	n	n	n	x
COC(=O)[C@H](C(C)C)N(Cc1cn(Cc2ccccc2)nn1)S(=O)(=O)c1ccccc1Br	n	x	x	n	n	x
Cc1ccc(-c2cc(-c3ccco3)c3c(N)c(C(=O)NN)oc3n2)cc1	n	n	n	28	n	45
CC(C)CNc1cccc2c1S(=O)(=O)N(Cc1cn(Cc3ccc(F)cc3)nn1)Cc1ccccc1O2	n	x	x	n	n	x
CC1(NC(=O)c2ccc(C#Cc3cccc(F)c3)cn2)COC1	n	x	x	n	n	x
COc1ccc(-n2c(SCC(=O)NN=Cc3c(O)ccc4ccccc34)nnc2-c2ccc(C(C)(C)C)cc2)cc1	n	x	x	n	n	x
COc1cc(NS(=O)(=O)c2ccc(NC(=O)CCC(=O)O)cc2)nc(OC)n1	n	n	n	17	n	n
CCC[C@H]1[C@@H](NS(=O)(=O)c2ccccc2[N+](=O)[O-])CC[C@@]23CCCN2C(=O)CCC[C@@H]13	n	x	x	n	n	x
SMILES	PRMT1 inh	TCR CD3 inh	HTRA1 inh	SIAE inh	ABHD4 inh	SIAE confirm
COC(=O)[C@]12CCCCC=C1N(Cc1ccc(OC)cc1)C(=O)[C@@H]2CC(=O)N1CCCCC1	n	x	x	n	n	x
COc1cccc(-c2cc(CNC(=O)[C@H]3O[C@@H](n4cnc5c(N)ncnc54)[C@H](O)[C@@H]3O)no2)c1	n	n	x	20	n	25
Cn1cccc1Cc1nnc(SCC(=O)Nc2ccc3c(c2)OCCO3)n1-c1ccc(F)cc1	n	n	n	19.7	n	n
COc1ccc(C2=Nc3cccc4cccc(c34)N2)cc1	n	n	n	25.9	n	n
CN(C)c1ccc(C2Nc3cccc4cccc(c34)N2)cc1	n	n	n	38.0	n	n
Cc1ccc(O)c(Nc2nc(-c3ccccc3)nc3ccccc23)c1	n	n	n	n	n	x
Nc1nc2c(ncn2[C@@H]2O[C@H](C(=O)N[C@H](Cc3ccccc3)C(=O)NC3CCCCC3)[C@@H](O)[C@H]2O)c(=O)[nH]1	n	n	x	31.8	n	34.7
S=C(NNc1ccnc2cc(Cl)ccc12)Nc1ccccc1Cl	n	n	n	24	n	20
COC(=O)CCC(=O)Nc1ccc(Cl)c(Cl)c1	n	n	n	n	n	x
Cc1nc2ccccc2c(=O)n1/N=C/c1ccc2ccccc2c1O	x	x	n	x	x	x
COC(=O)c1ccc2c(C3(c4c[nH]c5ccccc45)CCN(C(=O)OC(C)(C)C)CC3)c[nH]c2c1	n	x	x	n	n	x
Nc1nc(NCc2ccco2)nc(N2CCCCC2)c1[N+](=O)[O-]	n	n	n	19	n	n
O=[N+]([O-])c1ccc(Oc2cccc3cccnc23)c([N+](=O)[O-])c1	n	n	n	n	n	x
O=C(CN(Cc1ccc(Br)cc1)S(=O)(=O)c1ccccc1)NCC1CCCO1 (stereo not given)	n	n	n	18.1	n	n
O=C(CCNC(=O)c1ccc(Br)cc1)Nc1ncccc1O	n	n	n	24	n	n
N#Cc1c(SCC(=O)Nc2nc3ccc(Br)cc3s2)sc2c(O)cc(=O)[nH]c12	n	n	n	n	n	x
COc1cccc(-c2cc(CNC(=O)[C@H]3O[C@@H](n4ccc(N)nc4=O)[C@H](O)[C@@H]3O)no2)c1	n	n	x	n	n	x
Cc1ccc(-c2nc3ncccn3c2NC(=O)c2ccc(F)cc2)cc1	n	x	x	n	n	x
CCCCNC(=O)Nc1ccccc1C(=O)Nc1ccc(OC)cc1	n	n	n	50	n	n
CCOC(=O)c1[nH]c2ccccc2c1NC(C)=O	n	n	n	n	n	x
COc1ccc(NC(=O)Nc2cccs2)cc1OC	n	n	n	18	n	n
COC(=O)C1CCN(C(=O)COC(=O)CNC(=O)c2ccc(Cl)cc2Cl)CC1	n	n	n	20	n	n
O=C(Nc1cccc(/C=C/c2ccccn2)c1)c1ccc(-n2cncn2)c([N+](=O)[O-])c1	n	n	n	19.3	n	n
Cc1ccccc1CN1CCCCC(NC(=O)c2ccccc2)C1=O (stereo not given)	n	x	x	n	n	x
COc1cccc(/C=N/N2CCN(c3ccc(Cl)cc3)CC2)c1OC	n	n	n	n	n	x
CCOC(=O)N1CCN(C(=O)C[C@H]2C[C@@]3(C(=O)OC)C(=C[C@H](COCc4ccccc4)O[C@@H]3C)N(CCc3ccc(OC)c(OC)c3)C2=O)CC1	n	x	x	n	n	x
O=S(=O)(c1ccc(F)cc1)N1CCC(c2nc3ccccc3o2)CC1	n	x	x	n	n	x
Cc1cccc(NC(=O)CN2CCN(C(=O)C(C)Oc3ccc(C#N)cc3)CC2)c1C (stereo not given)	n	n	n	20.1	n	n

Screening results as filed in PubChem BioAssay.
